Source: ChEMBL document CHEMBL5385905, “Design, synthesis and characterisation of a novel type II B-RAF paradox breaker inhibitor” (Eur J Med Chem, 2023)
Activity calls are given as the source filed them.

Experiments:
[1] = molecular target: T1, Dual specificity mitogen-activated protein kinase kinase 5 (Homo sapiens) (UniProt Q13163); experiment: Inhibition of MEK5 (unknown origin) at 1 uM relative to control
T1 sequence (whole entry): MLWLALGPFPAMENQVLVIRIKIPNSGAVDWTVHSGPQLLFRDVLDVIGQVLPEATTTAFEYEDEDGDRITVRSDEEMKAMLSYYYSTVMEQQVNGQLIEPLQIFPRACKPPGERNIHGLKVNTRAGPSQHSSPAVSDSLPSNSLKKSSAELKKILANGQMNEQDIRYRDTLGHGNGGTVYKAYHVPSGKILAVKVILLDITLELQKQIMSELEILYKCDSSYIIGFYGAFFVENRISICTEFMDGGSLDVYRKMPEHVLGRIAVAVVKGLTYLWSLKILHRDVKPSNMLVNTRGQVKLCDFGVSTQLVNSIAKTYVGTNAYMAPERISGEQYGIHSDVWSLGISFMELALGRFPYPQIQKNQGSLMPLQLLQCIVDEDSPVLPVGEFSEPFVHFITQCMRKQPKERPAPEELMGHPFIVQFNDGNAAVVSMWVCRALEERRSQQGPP

[2] = molecular target: Dual specificity mitogen-activated protein kinase kinase 4 (Homo sapiens) (UniProt P45985); experiment: Inhibition of MEK4 (unknown origin) at 1 uM relative to control
[3] = molecular target: Mast/stem cell growth factor receptor Kit (Homo sapiens) (UniProt P10721); experiment: Inhibition of KIT (unknown origin) at 1 uM relative to control
[4] = molecular target: Tyrosine-protein kinase Fgr (Homo sapiens) (UniProt P09769); experiment: Inhibition of FGR (unknown origin) at 1 uM relative to control
[5] = molecular target: RAF proto-oncogene serine/threonine-protein kinase (Homo sapiens) (UniProt P04049); experiment: Inhibition of RAF1 (unknown origin) at 1 uM relative to control
[6] = molecular target: Serine/threonine-protein kinase B-raf (Homo sapiens, UniProt P15056); experiment: Inhibition of wild type B-RAF (unknown origin) expressed in Escherichia coli BL21 (DE3)
[7] = molecular target: Serine/threonine-protein kinase B-raf (Homo sapiens, UniProt P15056, V600E); experiment: Inhibition of B-RAF V600E mutant (unknown origin) expressed in Escherichia coli BL21 (DE3)
[8] = molecular target: Tyrosine-protein kinase ABL1 (Homo sapiens) (UniProt P00519); experiment: Inhibition of ABL1 (unknown origin) at 1 uM relative to control
[9] = molecular target: Tyrosine-protein kinase Lck (Homo sapiens) (UniProt P06239); experiment: Inhibition of LCK (unknown origin) at 1 uM relative to control
[10] = molecular target: Macrophage colony-stimulating factor 1 receptor (Homo sapiens) (UniProt P07333); experiment: Inhibition of CSF1R (unknown origin) at 1 uM relative to control
[11] = molecular target: Mitogen-activated protein kinase 14 (Homo sapiens) (UniProt Q16539); experiment: Inhibition of p-38 alpha (unknown origin) at 1 uM relative to control
[12] = molecular target: Mitogen-activated protein kinase 11 (Homo sapiens) (UniProt Q15759); experiment: Inhibition of p-38 beta (unknown origin) at 1 uM relative to control
[13] = molecular target: Proto-oncogene tyrosine-protein kinase receptor Ret (Homo sapiens) (UniProt P07949); experiment: Inhibition of RET (unknown origin) at 1 uM relative to control
[14] = molecular target: Tyrosine-protein kinase CSK (Homo sapiens) (UniProt P41240); experiment: Inhibition of CSK (unknown origin) at 1 uM relative to control
[15] = molecular target: Vascular endothelial growth factor receptor 1 (Homo sapiens) (UniProt P17948); experiment: Inhibition of FLT1 (unknown origin) at 1 uM relative to control
[16] = molecular target: Vascular endothelial growth factor receptor 3 (Homo sapiens) (UniProt P35916); experiment: Inhibition of FLT4 (unknown origin) at 1 uM relative to control
[17] = molecular target: Tyrosine-protein kinase Blk (Homo sapiens) (UniProt P51451); experiment: Inhibition of BLK (unknown origin) at 1 uM relative to control
[18] = molecular target: Vascular endothelial growth factor receptor 2 (Homo sapiens) (UniProt P35968); experiment: Inhibition of VEGFR2 (unknown origin) at 1 uM relative to control
[19] = molecular target: Platelet-derived growth factor receptor alpha (Homo sapiens) (UniProt P16234); experiment: Inhibition of PDGFRA (unknown origin) at 1 uM relative to control
[20] = molecular target: Tyrosine-protein kinase Lyn (Homo sapiens) (UniProt P07948); experiment: Inhibition of LYN (unknown origin) at 1 uM relative to control
[21] = molecular target: Tyrosine-protein kinase HCK (Homo sapiens) (UniProt P08631); experiment: Inhibition of HCK (unknown origin) at 1 uM relative to control
[22] = molecular target: Proto-oncogene tyrosine-protein kinase Src (Homo sapiens) (UniProt P12931); experiment: Inhibition of SRC (unknown origin) at 1 uM relative to control
[23] = molecular target: Tyrosine-protein kinase Yes (Homo sapiens) (UniProt P07947); experiment: Inhibition of YES (unknown origin) at 1 uM relative to control
[24] = molecular target: Tyrosine-protein kinase TXK (Homo sapiens) (UniProt P42681); experiment: Inhibition of TXK (unknown origin) at 1 uM relative to control
[25] = molecular target: Tyrosine-protein kinase Fyn (Homo sapiens) (UniProt P06241); experiment: Inhibition of FYN (unknown origin) at 1 uM relative to control
[26] = molecular target: Mitogen-activated protein kinase kinase kinase kinase 4 (Homo sapiens) (UniProt O95819); experiment: Inhibition of MAP4K4 (unknown origin) at 1 uM relative to control
[27] = molecular target: Receptor-type tyrosine-protein kinase FLT3 (Homo sapiens) (UniProt P36888); experiment: Inhibition of FLT3 (unknown origin) at 1 uM relative to control
[28] = molecular target: Cyclin-dependent kinase 19 (Homo sapiens) (UniProt Q9BWU1); experiment: Inhibition of CDK11 (unknown origin) at 1 uM relative to control
[29] = molecular target: Fibroblast growth factor receptor 1 (Homo sapiens) (UniProt P11362); experiment: Inhibition of FGFR1 (unknown origin) at 1 uM relative to control
[30] = molecular target: Cytoplasmic tyrosine-protein kinase BMX (Homo sapiens) (UniProt P51813); experiment: Inhibition of BMX (unknown origin) at 1 uM relative to control
[31] = molecular target: Fibroblast growth factor receptor 2 (Homo sapiens) (UniProt P21802); experiment: Inhibition of FGFR2 (unknown origin) at 1 uM relative to control
SW-620 [32] = experiment: Cytotoxicity against human SW620 cells incubated for 96 hrs by MTT assay; type: functional, cell-based
Summary of the method: (§1)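 SW620 (ATCC) seeded at 4000 cells/well and A375 (ATCC) at 1000 cells/well in 96-well format. Compounds added the next day at increasing concentrations. Exposure 96 h. Viability read by MTT method per Mosmann.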

A-375 [33] = experiment: Cytotoxicity against human A-375 cells incubated for 96 hrs by MTT assay; type: functional, cell-based; conditions: A-375, 96 h; summary of the method: as §1
A-375 [34] = experiment: Cytotoxicity against human A-375 cells expressing B-RAF V600E mutant assessed as inhibition of cell proliferation incubated for 96 hrs by MTT assay; type: functional, cell-based; summary of the method: as §1
SW-620 [35] = experiment: Cytotoxicity against human SW620 cells expressing wild type B-RAF assessed as inhibition of cell proliferation incubated for 96 hrs by MTT assay; type: functional, cell-based; summary of the method: as §1
A-375 [36] = experiment: Inhibition of MAPK pathway in human A-375 cells expressing B-RAF V600E mutant assessed as downregulation of MEK phosphorylation incubated for 1 to 4 hrs by immunoblotting analysis; type: cell-based; conditions: time 1-4 hrs
Summary of the method: (§2)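 SW620 seeded at 750 000 and A375 at 300 000 cells/well in 6-well format, grown 48 h to 75% confluence. Treated with increasing compound concentrations for 1 or 4 h. Lysis in 10 mM Tris-HCl, 1% SDS, 20 mM Na3VO4. 10–25 µg protein run on SDS-PAGE, transferred to PVDF, probed for MEK, phospho-MEK, phospho-ERK, B-Raf and actin. Read by LI-COR Odyssey.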

A-375 [37] = experiment: Inhibition of MAPK pathway in human A-375 cells expressing B-RAF V600E mutant assessed as downregulation of ERK phosphorylation incubated for 1 to 4 hrs by immunoblotting analysis; type: cell-based; conditions: time 1-4 hrs; summary of the method: as §2
SW620 [38] = experiment: Inhibition of MAPK pathway in human SW620 cells expressing wild type B-RAF assessed as effect on ERK protein expression incubated for 1 to 4 hrs by immunoblotting analysis; type: cell-based; conditions: time 1-4 hrs
[39] = molecular target: Platelet-derived growth factor receptor beta (Homo sapiens) (UniProt P09619); experiment: Inhibition of PDGFRB (unknown origin) at 1 uM relative to control
SW620 [40] = experiment: Inhibition of MAPK pathway in human SW620 cells expressing wild type B-RAF assessed as downregulation of MEK phosphorylation incubated for 1 to 4 hrs by immunoblotting analysis; type: cell-based; conditions: time 1-4 hrs; summary of the method: as §2
SW620 [41] = experiment: Inhibition of MAPK pathway in human SW620 cells expressing wild type B-RAF assessed as downregulation of ERK phosphorylation incubated for 1 to 4 hrs by immunoblotting analysis; type: cell-based; conditions: time 1-4 hrs; summary of the method: as §2
[42] = molecular target: Serine/threonine-protein kinase VRK2 (Homo sapiens) (UniProt Q86Y07); experiment: Inhibition of VRK2 (unknown origin) at 1 uM relative to control
[43] = molecular target: Ribosomal protein S6 kinase alpha-1 (Homo sapiens) (UniProt Q15418); experiment: Inhibition of RSK1 (unknown origin) at 1 uM relative to control
[44] = Homo sapiens, SW-620, 96 h, read-out: IC50

Tyrosine-protein kinase Blk (Homo sapiens), sequence (P51451 2-505 limits assumed): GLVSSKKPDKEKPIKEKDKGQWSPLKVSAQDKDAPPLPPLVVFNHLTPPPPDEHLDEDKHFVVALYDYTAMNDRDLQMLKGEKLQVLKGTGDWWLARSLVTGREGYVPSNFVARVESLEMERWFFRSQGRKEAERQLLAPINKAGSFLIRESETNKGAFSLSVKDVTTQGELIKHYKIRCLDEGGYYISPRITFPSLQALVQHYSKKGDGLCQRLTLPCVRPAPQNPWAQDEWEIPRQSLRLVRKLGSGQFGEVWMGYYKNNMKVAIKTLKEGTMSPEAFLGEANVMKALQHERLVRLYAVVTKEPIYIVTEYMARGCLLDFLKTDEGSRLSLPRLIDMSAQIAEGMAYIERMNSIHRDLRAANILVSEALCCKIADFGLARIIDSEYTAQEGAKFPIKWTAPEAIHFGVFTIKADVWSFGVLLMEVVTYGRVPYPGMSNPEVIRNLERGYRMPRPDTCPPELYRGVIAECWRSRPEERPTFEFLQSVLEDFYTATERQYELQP
RAF proto-oncogene serine/threonine-protein kinase (Homo sapiens), sequence (P04049 whole entry): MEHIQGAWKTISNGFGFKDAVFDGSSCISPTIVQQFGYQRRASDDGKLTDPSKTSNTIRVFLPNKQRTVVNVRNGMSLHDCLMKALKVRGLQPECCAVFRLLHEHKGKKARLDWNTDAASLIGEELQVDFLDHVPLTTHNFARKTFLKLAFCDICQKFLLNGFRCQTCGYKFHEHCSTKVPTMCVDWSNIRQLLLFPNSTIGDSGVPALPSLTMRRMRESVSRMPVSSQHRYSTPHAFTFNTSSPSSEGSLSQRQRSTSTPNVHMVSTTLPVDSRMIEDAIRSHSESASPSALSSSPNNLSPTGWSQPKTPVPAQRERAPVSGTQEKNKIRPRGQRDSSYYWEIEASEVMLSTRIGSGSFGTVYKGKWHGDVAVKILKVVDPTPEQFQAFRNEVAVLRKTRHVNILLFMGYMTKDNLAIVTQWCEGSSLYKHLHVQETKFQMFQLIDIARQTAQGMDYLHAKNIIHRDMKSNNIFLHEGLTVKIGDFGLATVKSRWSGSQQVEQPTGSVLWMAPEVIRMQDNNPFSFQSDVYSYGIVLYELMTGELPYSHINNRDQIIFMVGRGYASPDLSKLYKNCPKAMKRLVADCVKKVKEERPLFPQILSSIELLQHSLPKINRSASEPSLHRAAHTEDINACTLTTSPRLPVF
Tyrosine-protein kinase Fgr (Homo sapiens), sequence (P09769 2-529 limits assumed): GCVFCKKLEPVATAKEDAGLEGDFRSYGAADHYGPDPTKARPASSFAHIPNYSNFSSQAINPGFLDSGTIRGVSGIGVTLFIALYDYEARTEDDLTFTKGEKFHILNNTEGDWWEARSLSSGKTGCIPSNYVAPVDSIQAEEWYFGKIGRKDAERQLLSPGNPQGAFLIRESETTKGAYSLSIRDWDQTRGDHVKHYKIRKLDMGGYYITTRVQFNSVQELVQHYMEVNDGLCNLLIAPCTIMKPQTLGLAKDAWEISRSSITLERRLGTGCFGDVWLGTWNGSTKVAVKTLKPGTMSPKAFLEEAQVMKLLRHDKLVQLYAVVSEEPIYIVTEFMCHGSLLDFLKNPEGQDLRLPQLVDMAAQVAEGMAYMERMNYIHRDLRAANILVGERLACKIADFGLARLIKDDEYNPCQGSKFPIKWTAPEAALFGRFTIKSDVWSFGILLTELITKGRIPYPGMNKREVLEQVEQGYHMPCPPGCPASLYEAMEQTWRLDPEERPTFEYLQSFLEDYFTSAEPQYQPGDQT
Platelet-derived growth factor receptor beta (Homo sapiens), sequence (P09619 whole entry): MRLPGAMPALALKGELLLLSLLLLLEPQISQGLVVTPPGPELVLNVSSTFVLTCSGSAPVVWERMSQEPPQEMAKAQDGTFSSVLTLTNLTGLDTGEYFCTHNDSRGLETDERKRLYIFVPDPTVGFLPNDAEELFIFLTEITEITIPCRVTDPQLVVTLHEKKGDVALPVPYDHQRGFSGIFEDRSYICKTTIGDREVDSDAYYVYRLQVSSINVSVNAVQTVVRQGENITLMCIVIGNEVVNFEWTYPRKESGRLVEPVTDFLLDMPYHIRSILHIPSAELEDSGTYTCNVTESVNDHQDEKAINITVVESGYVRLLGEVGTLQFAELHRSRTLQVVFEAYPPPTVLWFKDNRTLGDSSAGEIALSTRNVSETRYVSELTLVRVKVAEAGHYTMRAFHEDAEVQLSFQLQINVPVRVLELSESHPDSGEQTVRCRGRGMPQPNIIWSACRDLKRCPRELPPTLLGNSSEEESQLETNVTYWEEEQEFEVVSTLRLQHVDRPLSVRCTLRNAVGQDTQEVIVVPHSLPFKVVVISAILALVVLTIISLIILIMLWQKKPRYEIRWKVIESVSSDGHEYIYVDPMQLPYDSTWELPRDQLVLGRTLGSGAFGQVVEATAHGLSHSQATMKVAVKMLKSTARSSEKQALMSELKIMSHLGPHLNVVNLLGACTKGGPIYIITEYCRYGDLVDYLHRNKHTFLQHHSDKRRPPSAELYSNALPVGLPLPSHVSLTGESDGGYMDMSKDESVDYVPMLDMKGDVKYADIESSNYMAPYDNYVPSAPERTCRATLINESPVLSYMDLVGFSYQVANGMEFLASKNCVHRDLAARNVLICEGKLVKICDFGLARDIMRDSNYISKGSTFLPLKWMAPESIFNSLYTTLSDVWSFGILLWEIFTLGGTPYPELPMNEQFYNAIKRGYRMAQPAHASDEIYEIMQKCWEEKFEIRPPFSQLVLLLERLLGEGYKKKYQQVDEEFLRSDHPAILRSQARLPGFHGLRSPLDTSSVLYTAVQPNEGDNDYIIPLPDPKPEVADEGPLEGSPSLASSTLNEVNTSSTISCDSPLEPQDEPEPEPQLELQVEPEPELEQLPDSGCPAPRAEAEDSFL
Mast/stem cell growth factor receptor Kit (Homo sapiens), sequence (P10721 whole entry): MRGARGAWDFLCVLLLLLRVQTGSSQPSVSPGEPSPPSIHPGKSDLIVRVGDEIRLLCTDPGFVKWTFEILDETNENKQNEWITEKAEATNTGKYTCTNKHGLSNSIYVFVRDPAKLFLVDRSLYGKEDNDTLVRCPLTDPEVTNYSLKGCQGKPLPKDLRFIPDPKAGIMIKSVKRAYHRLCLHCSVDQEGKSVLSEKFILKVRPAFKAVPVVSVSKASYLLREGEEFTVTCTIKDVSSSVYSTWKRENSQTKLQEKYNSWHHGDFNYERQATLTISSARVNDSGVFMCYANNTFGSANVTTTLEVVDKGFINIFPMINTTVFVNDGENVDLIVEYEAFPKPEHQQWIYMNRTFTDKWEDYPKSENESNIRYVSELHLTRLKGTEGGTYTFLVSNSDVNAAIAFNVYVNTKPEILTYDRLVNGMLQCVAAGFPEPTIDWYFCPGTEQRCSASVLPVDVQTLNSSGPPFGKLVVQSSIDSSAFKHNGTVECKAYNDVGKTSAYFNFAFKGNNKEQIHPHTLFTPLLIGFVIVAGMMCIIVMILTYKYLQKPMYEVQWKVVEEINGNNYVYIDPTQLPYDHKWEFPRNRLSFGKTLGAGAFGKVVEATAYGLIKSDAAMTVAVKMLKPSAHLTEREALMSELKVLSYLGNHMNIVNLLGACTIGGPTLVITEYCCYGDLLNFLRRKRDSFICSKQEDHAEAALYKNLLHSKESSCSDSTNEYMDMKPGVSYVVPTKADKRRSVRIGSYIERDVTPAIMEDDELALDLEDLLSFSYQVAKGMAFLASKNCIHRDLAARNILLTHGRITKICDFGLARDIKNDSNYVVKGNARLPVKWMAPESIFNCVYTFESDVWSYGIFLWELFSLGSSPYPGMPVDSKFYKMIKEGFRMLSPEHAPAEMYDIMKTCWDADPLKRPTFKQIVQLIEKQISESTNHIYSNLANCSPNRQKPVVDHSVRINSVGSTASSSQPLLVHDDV
Serine/threonine-protein kinase B-raf (Homo sapiens, UniProt P15056, V600E), sequence (P15056 2-766 V600E limits assumed): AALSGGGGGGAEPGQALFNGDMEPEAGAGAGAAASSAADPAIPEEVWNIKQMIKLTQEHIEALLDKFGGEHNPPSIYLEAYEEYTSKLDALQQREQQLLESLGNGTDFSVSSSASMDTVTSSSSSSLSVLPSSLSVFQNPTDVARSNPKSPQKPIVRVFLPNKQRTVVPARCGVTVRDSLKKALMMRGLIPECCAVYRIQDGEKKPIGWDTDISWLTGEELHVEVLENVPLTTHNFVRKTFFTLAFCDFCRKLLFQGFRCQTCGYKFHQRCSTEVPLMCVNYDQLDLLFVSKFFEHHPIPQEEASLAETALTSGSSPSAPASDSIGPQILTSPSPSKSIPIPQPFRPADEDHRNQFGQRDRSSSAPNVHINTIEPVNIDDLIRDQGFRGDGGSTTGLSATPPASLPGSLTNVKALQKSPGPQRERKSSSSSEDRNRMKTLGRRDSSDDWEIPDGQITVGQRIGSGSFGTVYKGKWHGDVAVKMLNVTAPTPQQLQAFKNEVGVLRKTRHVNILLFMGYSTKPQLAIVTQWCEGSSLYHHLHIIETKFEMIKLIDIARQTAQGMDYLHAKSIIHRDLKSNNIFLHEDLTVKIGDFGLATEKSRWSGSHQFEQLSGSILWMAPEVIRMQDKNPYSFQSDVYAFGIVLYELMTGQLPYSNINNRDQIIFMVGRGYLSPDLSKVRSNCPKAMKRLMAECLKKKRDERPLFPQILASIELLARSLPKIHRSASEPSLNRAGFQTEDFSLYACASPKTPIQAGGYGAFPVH
Dual specificity mitogen-activated protein kinase kinase 4 (Homo sapiens), sequence (P45985 whole entry): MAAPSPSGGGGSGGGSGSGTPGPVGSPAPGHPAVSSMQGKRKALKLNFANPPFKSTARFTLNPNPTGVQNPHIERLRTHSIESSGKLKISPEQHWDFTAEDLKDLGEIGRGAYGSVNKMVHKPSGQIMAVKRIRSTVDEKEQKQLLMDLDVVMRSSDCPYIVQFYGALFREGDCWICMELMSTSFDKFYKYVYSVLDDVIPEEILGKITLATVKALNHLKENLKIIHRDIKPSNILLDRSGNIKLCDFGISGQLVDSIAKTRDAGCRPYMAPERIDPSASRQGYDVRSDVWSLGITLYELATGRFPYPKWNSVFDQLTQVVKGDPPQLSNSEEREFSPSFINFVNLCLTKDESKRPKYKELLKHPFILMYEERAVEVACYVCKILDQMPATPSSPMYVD

CCCS(=O)(=O)Nc1ccc(F)c(C(=O)c2c[nH]c3ncc(Cl)cc23)c1F
> 80%: inhibition [1] | inhibition [2] | inhibition [3] | inhibition [4] | inhibition [5]

CC(C)(C#N)c1cccc(C(=O)Nc2ccc(F)c(C(=O)c3c[nH]c4ncc(Cl)cc34)c2F)c1
inactive: inhibition (SW620 [38])
> 80%: inhibition [1] | inhibition [3] | inhibition [4] | inhibition [5] | inhibition [8] | inhibition [9] | inhibition [10] | inhibition [11] | inhibition [12] | inhibition [13] | inhibition [14] | inhibition [15] | inhibition [16] | inhibition [17] | inhibition [18] | inhibition [19] | inhibition [20] | inhibition [21] | inhibition [22] | inhibition [23] | inhibition [24] | inhibition [25] | inhibition [26] | inhibition [27] | inhibition [28] | inhibition [29] | inhibition [30] | inhibition [31]
2.81 µM: IC50 (SW-620 [32]; [44])
~10 µM: IC50 (A-375 [33])
0.048 µM: IC50 [7]
active: Activity (A-375 [34]) | Activity (SW-620 [35]) | inhibition (A-375 [36]) | inhibition (A-375 [37])
0.056 µM: IC50 [6]

CCCS(=O)(=O)Nc1ccc(F)c(C(=O)c2c[nH]c3ncc(-c4ccc(Cl)cc4)cc23)c1F [VEMURAFENIB]
> 80%: inhibition [1] | inhibition [39] | inhibition [2] | inhibition [3] | inhibition [4] | inhibition [5]
Not Active: IC50 (SW-620 [32]; sw-620)
0.09 µM: IC50 (A-375 [33])
inactive: Activity (SW-620 [35]) | inhibition (SW620 [40]) | inhibition (SW620 [41])
active: Activity (A-375 [34]) | inhibition (A-375 [36]) | inhibition (A-375 [37])

CCN(C)S(=O)(=O)Nc1ccc(F)c(C(=O)c2c[nH]c3ncc(-c4ccc(Cl)cc4)cc23)c1F
Not Active: IC50 (SW-620 [32]; sw-620)
active: Activity (A-375 [34]) | inhibition (A-375 [36]) | inhibition (A-375 [37])
0.69 µM: IC50 [6]
> 80%: inhibition [1] | inhibition [39] | inhibition [4] | inhibition [17] | inhibition [42]
0.56 µM: IC50 (A-375 [33])
inactive: Activity (SW-620 [35])
1.41 µM: IC50 [7]

Cc1ccc(NC(=O)c2cccc(C(C)(C)C#N)c2)cc1Nc1ccc2ncn(C)c(=O)c2c1
0.04 µM: IC50 (A-375 [33])
> 80%: inhibition [1] | inhibition [39] | inhibition [3] | inhibition [5] | inhibition [8] | inhibition [9] | inhibition [10] | inhibition [11] | inhibition [12] | inhibition [13] | inhibition [43] | inhibition [14] | inhibition [15] | inhibition [16] | inhibition [17] | inhibition [18] | inhibition [19] | inhibition [20] | inhibition [21] | inhibition [22] | inhibition [23] | inhibition [24] | inhibition [25]
0.17 µM: IC50 (SW-620 [32]; [44])
inactive: inhibition (SW620 [38])
active: Activity (A-375 [34]) | Activity (SW-620 [35]) | inhibition (A-375 [36]) | inhibition (A-375 [37])
